TRPC4 agonist: activators of mouse TRPC4 channel. actives 0.49% (n = 310,000). AID 2237. B-score at 10 µM. HEK293 TRPC4beta/mu-opioid, Fluo4 calcium fluorescence; active compounds read high. Q9QUQ5;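 active = B-score above 5 SD of library B-scores, and initial fluorescence ratio not above library mean plus 5 SD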;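 note: positive B-score marks a calcium rise read as TRPC4 activation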
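Assay system: HEK293 stable line with TRPC4beta plus mu-opioid receptor; schedule: 45 min room-temperature Fluo4 loading, 110 s read; technique: kinetic Fluo4 calcium fluorescence; evaluation: integrated baseline-normalised fluorescence ratio, converted to per-well B score; controls: buffer (low) and maximal DAMGO (high)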
TRPC4 PAM: allosterically enhances the mouse TRPC4 cation channel. Q9QUQ5. HEK293 TRPC4beta/mu-opioid, DAMGO EC20, Fluo-4 Ca2+ flux; active compounds read high. B-score at 10 µM. AID 2227. actives 0.42% (n = 310,000);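 active = B-score of calcium response area above 5 SD of library B-scores, with initial fluorescence ratio within 5 SD of library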;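 note: B-score of integrated fluorescence ratio over time as area under calcium response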
Platelet DG rel: platelet dense granule release activity | human platelet-rich plasma, SFLLRN dense granule ATP release, luminescence | inhibition, %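 (compounds screened at 7.5 µM in platelet-rich plasma)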 | actives 0.22% (n = 300,000) | AID 1663;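 active = mean replicate score, as percent of positive control, at or above 50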
TRPC6 inh: mouse TRPC6 channel inhibition; B-score at 10 µM; AID 2553; actives 1.1% (n = 310,000); HEK293-TRPC6, membrane potential dye, ACh-evoked depolarization; active compounds read low;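 active = B-score under library mean minus 3 SD, initial fluorescence not abnormally high, positive integrated signal ratio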;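 note: B-score derived from integrated fluorescence ratio over the kinetic read; more negative B-score means stronger inhibition of depolarization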
Target sequence (Q61143 whole entry, looked up): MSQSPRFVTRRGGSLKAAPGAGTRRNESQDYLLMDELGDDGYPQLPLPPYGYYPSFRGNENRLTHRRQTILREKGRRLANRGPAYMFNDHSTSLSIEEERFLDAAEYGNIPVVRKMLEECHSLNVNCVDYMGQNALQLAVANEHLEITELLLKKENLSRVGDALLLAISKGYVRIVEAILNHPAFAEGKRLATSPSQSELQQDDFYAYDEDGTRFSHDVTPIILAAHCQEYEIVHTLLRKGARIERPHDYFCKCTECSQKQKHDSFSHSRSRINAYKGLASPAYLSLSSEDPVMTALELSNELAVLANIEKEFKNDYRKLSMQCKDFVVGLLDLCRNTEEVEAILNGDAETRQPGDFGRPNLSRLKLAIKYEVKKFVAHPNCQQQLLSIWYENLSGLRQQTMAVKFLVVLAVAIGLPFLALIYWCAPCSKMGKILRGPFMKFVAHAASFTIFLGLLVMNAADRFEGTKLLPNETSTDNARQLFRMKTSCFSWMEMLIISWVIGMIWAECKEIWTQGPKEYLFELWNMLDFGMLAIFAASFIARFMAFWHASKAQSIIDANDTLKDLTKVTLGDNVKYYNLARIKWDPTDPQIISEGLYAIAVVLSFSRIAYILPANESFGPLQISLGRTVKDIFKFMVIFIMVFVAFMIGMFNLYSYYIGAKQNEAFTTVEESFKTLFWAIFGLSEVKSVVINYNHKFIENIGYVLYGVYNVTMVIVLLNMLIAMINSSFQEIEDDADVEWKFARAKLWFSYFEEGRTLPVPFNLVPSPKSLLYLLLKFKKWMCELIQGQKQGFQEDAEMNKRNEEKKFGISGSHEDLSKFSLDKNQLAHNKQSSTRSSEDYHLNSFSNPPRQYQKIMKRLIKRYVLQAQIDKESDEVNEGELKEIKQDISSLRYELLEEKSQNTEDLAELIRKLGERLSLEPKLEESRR
TRPC6 act: activates the mouse TRPC6 cation channel; actives 0.13% (n = 310,000); Q61143; B-score at 10 µM; HEK293-TRPC6 membrane potential dye fluorescence; active compounds read high;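 active = B-score of the integrated fluorescence ratio above library mean plus 3 SD, and starting fluorescence ratio within library mean plus 5 SD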;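 note: higher score means more depolarization so channel activation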
TRPC4 inh: TRPC4 (mouse) channel inhibition | Q9QUQ5 | HEK293 TRPC4beta/mu-opioid, DAMGO-evoked Fluo4 calcium flux; active compounds read low | B-score at 10 µM | actives 0.39% (n = 300,000);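 active = B-score over 3 SD under the library average, no early fluorescence shift, positive overall ratio signal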
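Assay system – HEK293 line stably carrying TRPC4beta and mu-opioid receptor · Doses – single dose · Detection – Fluo4 calcium-dye fluorescence, kinetic read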
TRPC4 sel inh 2: second check of whether TRPC6 inhibitors also affect mouse TRPC4; shares compounds with TRPC6 inh; AID 2776; inhibition, % at 10 µM; HEK293 TRPC4/MOR, membrane potential dye fluorescence; channel activated by saturating DAMGO dose; actives 42% (n = 920);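 active = compounds whose fluorescence signal differed from control wells by over 3 SD, either direction, in both duplicate plates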
TRPC4 spec: selectivity of TRPC6 inhibitors: effect on mouse TRPC4. shares compounds with TRPC6 inh. HEK293 TRPC4/mu-opioid, membrane potential fluorescence. AID 2777. activity change, negative = inhibition, % at 10 µM. actives 61% (n = 920);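 active = rise or fall in signal beyond 3 SD of buffer-only wells in both replicate plates, either sign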;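 note: integrated kinetic ratio of fluorescence range over baseline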
HEK293 MPD ctr 2-1: second check of TRPC6 inhibitor effects in parental HEK293 cells; shares compounds with TRPC6 inh; parental HEK293 membrane potential dye fluorescence; maximal acetylcholine challenge after compound addition; signal change vs control, % at 10 µM; actives 31% (n = 920); AID 2779;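 active = membrane potential signal moving either way by over 3 SD of the maximum-effect control, in both duplicate plates, meaning non-specific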
HEK293 MPD ctr-1: counter-screen for TRPC6 inhibitors: effect in parental HEK293 cells; shares compounds with TRPC6 inh; parental HEK293 membrane potential dye fluorescence; membrane potential signal change, % at 10 µM; actives 60% (n = 920); AID 2780;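 active = membrane potential signal shifting up or down by more than 3 SD of buffer-only wells, on both duplicate plates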
HEK293 MPD ctr-2: counter-screen for TRPC6 modulators: effect in parental HEK293 cells. shares compounds with TRPC6 inh. AID 488924. membrane potential signal change, % at 10 µM. actives 51% (n = 2,400). membrane potential dye fluorescence;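 active = membrane potential signal moves up or down beyond 5 SD from buffer-only wells, on both duplicate plates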
HEK293 MPD ctr 2-2: second counter-screen for TRPC6 modulators: effect in parental HEK293 cells; shares compounds with TRPC6 inh; membrane potential dye fluorescence; after compound, maximal acetylcholine stimulation; inhibition, % at 10 µM; actives 14% (n = 2,400);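 active = membrane potential signal drops by more than 5 SD from the mean control signal, in both duplicate plates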;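 note: plate controls were acetylcholine ECmax control wells for no effect and buffer only wells for full effect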
TRPC4 ctr mod: mouse TRPC4 off-target activity of TRPC6 modulators. shares compounds with TRPC6 inh. HEK293 TRPC4/mu-opioid, membrane potential fluorescence. percent change from control (negative = decrease, positive = increase), % at 10 µM. actives 69% (n = 2,400). AID 488927;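 active = membrane potential signal moved up or down beyond 5 SD of buffer control wells, in both duplicate plates, actives on both sides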;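 note: plate controls were assay buffer wells for no effect and DAMGO maximal-effect wells for full effect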
TRPC4/MOR inh 2: second check of whether TRPC6 modulators also affect mouse TRPC4 | shares compounds with TRPC6 inh | HEK293 TRPC4/mu-opioid, membrane potential dye fluorescence; stimulated with maximal-effect DAMGO | inhibition, % at 10 µM | actives 55% (n = 2,400);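 active = drop in membrane potential signal beyond 5 SD of the control wells in both duplicate plates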;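 note: TRPC4 counter screen for TRPC6 hits run under conditions tuned for TRPC6 not TRPC4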
TRPC6 inh conf: confirmation of mouse TRPC6 inhibitors; shares compounds with TRPC6 inh; inhibition, % at 10 µM; AID 488960; actives 43% (n = 3,300); HEK293-TRPC6, membrane potential dye, ACh-evoked depolarization;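 active = fluorescence ratio falls more than 5 SD below the full-stimulation control mean, in both duplicate runs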;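 note: integrated fluorescence ratio of peak minus minimum over baseline after agonist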
TRPC6 act conf: confirmation of mouse TRPC6 activators; HEK293-TRPC6 membrane potential dye fluorescence, FDSS; activation, % at 10 µM; actives 11% (n = 2,800); shares compounds with TRPC6 inh;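 active = ratio signal rise beyond 5 SD above unstimulated control wells' mean, seen in both duplicate runs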;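 note: plate controls were buffer EC0 wells for no effect and acetylcholine ECmax response for full effect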
Active calls of the source: *. Compounds with a hit are over-represented: about 2.5% of the library has one in this group of screens.

How did [O-]/[N+](=C/c1cccnc1)c1ccc(Br)cc1 do in these assays?
TRPC4 agonist: inactive; TRPC4 PAM: inactive; Platelet DG rel: 2; TRPC6 inh: -6*; TRPC6 act: inactive; TRPC4 inh: inactive; HEK293 MPD ctr-2: inactive; HEK293 MPD ctr 2-2: inactive; TRPC4 ctr mod: inactive; TRPC4/MOR inh 2: inactive; TRPC6 inh conf: inactive; TRPC6 act conf: inactive

How did CC(C)CN1C(=O)C(=O)N(CC(=O)N2CCN(c3ccccc3)CC2)C1=O do in these assays?
TRPC4 agonist: inactive; TRPC4 PAM: inactive; Platelet DG rel: 28; TRPC6 inh: inactive; TRPC6 act: inactive; TRPC4 inh: inactive

Results for CCCCOc1ccc(Br)cc1/C(C)=N/NC1=NCCN1 ?
TRPC4 agonist: inactive; TRPC4 PAM: inactive; Platelet DG rel: -1; TRPC6 inh: -7.3*; TRPC6 act: inactive; TRPC4 inh: inactive; TRPC4 sel inh 2: 27%*; TRPC4 spec: 15%*; HEK293 MPD ctr 2-1: 233%*; HEK293 MPD ctr-1: 8.4%*; TRPC6 inh conf: inactive; TRPC6 act conf: inactive

What do the screens show for `COC(=O)c1ccc2c(c1)sc(=NC(=O)CCS(=O)(=O)c1ccccc1)n2C`?
TRPC4 agonist: inactive; TRPC4 PAM: inactive; Platelet DG rel: -3; TRPC6 inh: inactive; TRPC6 act: inactive; TRPC4 inh: inactive

What do the screens show for `COc1ccc(N(C(=O)c2snc(C(N)=O)c2N)C(C(=O)NC2CCCC2)c2ccc(F)cc2)c(OC)c1` (stereo unspecified)?
TRPC4 agonist: inactive; TRPC4 PAM: inactive; Platelet DG rel: 14; TRPC6 inh: inactive; TRPC6 act: inactive; TRPC4 inh: inactive

How did CC1CCN(S(=O)(=O)c2cnc(Cl)c(Br)c2)CC1 do in these assays?
TRPC4 agonist: inactive; TRPC4 PAM: inactive; Platelet DG rel: 0; TRPC6 inh: -5.3*; TRPC6 act: inactive; TRPC4 inh: inactive; HEK293 MPD ctr-2: inactive; HEK293 MPD ctr 2-2: inactive; TRPC4 ctr mod: inactive; TRPC4/MOR inh 2: inactive; TRPC6 inh conf: 68%*

What do the screens show for `O=C(CN1CCCCC1)N1c2ccccc2CCc2ccccc21`?
TRPC4 agonist: inactive; TRPC4 PAM: inactive; Platelet DG rel: 1; TRPC6 inh: -6.5*; TRPC6 act: inactive; TRPC4 inh: inactive; HEK293 MPD ctr-2: 100%*; HEK293 MPD ctr 2-2: inactive; TRPC4 ctr mod: 17%*; TRPC4/MOR inh 2: inactive; TRPC6 inh conf: inactive

Results for CN(C)c1ccc(C(=O)N/N=C/c2ccccn2)cc1 ?
TRPC4 agonist: inactive; TRPC4 PAM: inactive; Platelet DG rel: -6; TRPC6 inh: -6.6*; TRPC6 act: inactive; TRPC4 inh: inactive; HEK293 MPD ctr-2: -159%*; HEK293 MPD ctr 2-2: inactive; TRPC4 ctr mod: -28%*; TRPC4/MOR inh 2: 36%*; TRPC6 inh conf: inactive; TRPC6 act conf: inactive

What do the screens show for `CN1C(=O)C(CC(=O)Nc2ccc(F)cc2)N(NC(=O)c2cccc(F)c2)C1=S` (stereo unspecified)?
TRPC4 agonist: inactive; TRPC4 PAM: inactive; Platelet DG rel: -1; TRPC6 inh: inactive; TRPC6 act: inactive; TRPC4 inh: inactive

How did Brc1ccccc1/C=N/Nc1ccc2ccccc2n1 do in these assays?
TRPC4 agonist: inactive; TRPC4 PAM: inactive; Platelet DG rel: 7; TRPC6 inh: -6.2*; TRPC6 act: inactive; TRPC4 inh: inactive; HEK293 MPD ctr-2: inactive; HEK293 MPD ctr 2-2: inactive; TRPC4 ctr mod: inactive; TRPC4/MOR inh 2: 56%*; TRPC6 inh conf: inactive; TRPC6 act conf: inactive

What do the screens show for `CCCCn1c(=N)n(CC(O)COc2cccc(C)c2)c2ccccc21` (stereo unspecified)?
TRPC4 agonist: inactive; TRPC4 PAM: inactive; Platelet DG rel: 4; TRPC6 inh: -6.7*; TRPC6 act: inactive; TRPC4 inh: inactive; TRPC4 sel inh 2: 38%*; TRPC4 spec: 40%*; HEK293 MPD ctr 2-1: 270%*; HEK293 MPD ctr-1: 23%*; TRPC6 inh conf: inactive

What do the screens show for `CCOc1ccc2nc(NC(=O)CSc3nc(-c4ccccc4)c(C#N)c(=O)[nH]3)sc2c1`?
TRPC4 agonist: inactive; TRPC4 PAM: inactive; Platelet DG rel: 2; TRPC6 inh: inactive; TRPC6 act: 12*; TRPC4 inh: inactive; HEK293 MPD ctr-2: inactive; HEK293 MPD ctr 2-2: inactive; TRPC4 ctr mod: 20%*; TRPC4/MOR inh 2: inactive; TRPC6 inh conf: inactive; TRPC6 act conf: 36%*

What do the screens show for `O=C(Nc1ccccc1)N(CCCN1CCOCC1)Cc1cccs1`?
TRPC4 agonist: inactive; TRPC4 PAM: inactive; Platelet DG rel: 7; TRPC6 inh: inactive; TRPC6 act: inactive; TRPC4 inh: inactive

What do the screens show for `COc1ccc(CNCc2ccc3c(c2)OCO3)c(OC)c1OC`?
TRPC4 agonist: inactive; TRPC4 PAM: inactive; Platelet DG rel: 2; TRPC6 inh: inactive; TRPC6 act: inactive; TRPC4 inh: inactive
